According to ChEMBL document CHEMBL2331439 (J Med Chem, 2013):
Calls of active or inactive are those of the source. The calls are words filed in the database; no cut-off is given here.

Tests used:
[1] = biological target: Protein kinase C beta type (Homo sapiens) (UniProt P05771); test: Inhibition of recombinant PRKCB1 (unknown origin) at 5 uM by FRET-based Z'-LYTE assay
Summary of the method: (§1)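 Z'-LYTE FRET peptide (coumarin/fluorescein) phosphorylation was followed by protease development. Wells included a protease control for interference with development and a fluorescence control for interference with the FRET read. Values above 100% or below 0% were treated as maximal or no inhibition.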

[2] = biological target: Ribosomal protein S6 kinase alpha-3 (Homo sapiens) (UniProt P51812); test: Inhibition of recombinant RPS6KA3 (unknown origin) at 5 uM by FRET-based Z'-LYTE assay; summary of the method: as §1
[3] = biological target: Inhibitor of nuclear factor kappa-B kinase subunit beta (Homo sapiens) (UniProt O14920); test: Inhibition of recombinant IKBKB (unknown origin) at 5 uM by FRET-based Z'-LYTE assay
Summary of the method: (§2)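 Single-point panel screen at 5 μM in duplicate. ATP is at the apparent Km of each kinase, and the Z'-LYTE FRET peptide substrate is used. Each point has two control wells: a protease control for interference with development and a fluorescence control for interference with the FRET read-out. Values above 100% are treated as maximal inhibition and values below 0% as none.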

[4] = biological target: RAF proto-oncogene serine/threonine-protein kinase (Homo sapiens, UniProt P04049); test: Inhibition of recombinant RAF1 (unknown origin) by cascade reaction assay
Chain of RAF proto-oncogene serine/threonine-protein kinase (P04049 whole entry): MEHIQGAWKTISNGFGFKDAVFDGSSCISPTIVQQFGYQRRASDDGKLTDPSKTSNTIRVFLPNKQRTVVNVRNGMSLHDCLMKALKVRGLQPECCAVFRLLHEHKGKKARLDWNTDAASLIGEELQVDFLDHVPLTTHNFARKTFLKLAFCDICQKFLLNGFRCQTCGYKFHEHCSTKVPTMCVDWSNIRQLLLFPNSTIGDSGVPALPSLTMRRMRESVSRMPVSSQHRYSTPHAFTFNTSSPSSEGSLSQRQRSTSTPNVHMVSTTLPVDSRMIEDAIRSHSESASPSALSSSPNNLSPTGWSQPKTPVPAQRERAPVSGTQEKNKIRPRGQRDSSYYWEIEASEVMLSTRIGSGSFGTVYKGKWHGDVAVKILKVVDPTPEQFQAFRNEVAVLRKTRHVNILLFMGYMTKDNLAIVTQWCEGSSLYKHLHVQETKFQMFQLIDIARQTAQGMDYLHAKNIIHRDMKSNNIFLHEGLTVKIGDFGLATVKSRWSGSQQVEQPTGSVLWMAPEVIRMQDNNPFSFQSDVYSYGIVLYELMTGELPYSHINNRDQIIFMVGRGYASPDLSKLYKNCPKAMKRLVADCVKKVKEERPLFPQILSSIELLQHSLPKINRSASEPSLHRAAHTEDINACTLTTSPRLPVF

[5] = biological target: Tyrosine-protein kinase Lck (Homo sapiens) (UniProt P06239); test: Inhibition of recombinant LCK (unknown origin) at 5 uM by FRET-based Z'-LYTE assay; summary of the method: as §2
Chain of Tyrosine-protein kinase Lck (Homo sapiens) (P06239 2-509 limits assumed): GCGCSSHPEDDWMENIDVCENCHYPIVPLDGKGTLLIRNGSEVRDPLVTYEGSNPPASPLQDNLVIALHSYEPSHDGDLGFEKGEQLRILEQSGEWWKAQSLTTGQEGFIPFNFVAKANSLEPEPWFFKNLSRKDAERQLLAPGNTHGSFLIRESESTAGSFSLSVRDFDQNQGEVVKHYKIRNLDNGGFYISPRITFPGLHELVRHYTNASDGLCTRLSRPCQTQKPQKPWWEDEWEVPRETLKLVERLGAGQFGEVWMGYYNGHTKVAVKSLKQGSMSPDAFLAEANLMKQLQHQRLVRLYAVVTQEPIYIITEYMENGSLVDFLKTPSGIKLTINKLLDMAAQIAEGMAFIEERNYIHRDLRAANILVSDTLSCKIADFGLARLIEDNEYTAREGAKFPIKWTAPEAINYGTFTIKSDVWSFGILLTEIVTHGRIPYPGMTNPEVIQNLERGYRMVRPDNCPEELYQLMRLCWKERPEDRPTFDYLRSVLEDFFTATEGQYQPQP

[6] = biological target: Dual specificity mitogen-activated protein kinase kinase 1 (Homo sapiens, UniProt Q02750); test: Inhibition of recombinant MEK1 (unknown origin) by cascade reaction assay
Chain of Dual specificity mitogen-activated protein kinase kinase 1 (Q02750 whole entry): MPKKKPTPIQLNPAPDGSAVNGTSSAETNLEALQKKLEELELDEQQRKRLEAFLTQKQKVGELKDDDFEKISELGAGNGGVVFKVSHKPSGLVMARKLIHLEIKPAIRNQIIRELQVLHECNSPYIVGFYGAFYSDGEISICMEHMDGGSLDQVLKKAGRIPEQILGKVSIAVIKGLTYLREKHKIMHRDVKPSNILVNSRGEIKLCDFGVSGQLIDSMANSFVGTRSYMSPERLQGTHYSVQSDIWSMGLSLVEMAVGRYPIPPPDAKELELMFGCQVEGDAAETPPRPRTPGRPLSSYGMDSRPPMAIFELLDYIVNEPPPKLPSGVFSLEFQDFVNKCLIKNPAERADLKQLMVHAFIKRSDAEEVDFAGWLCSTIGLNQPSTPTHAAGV

[7] = biological target: Mitogen-activated protein kinase 14 (Homo sapiens, UniProt Q16539); test: Inhibition of recombinant MAPK14 (unknown origin) by FRET-based Z'-LYTE assay
Chain of Mitogen-activated protein kinase 14 (Q16539 whole entry): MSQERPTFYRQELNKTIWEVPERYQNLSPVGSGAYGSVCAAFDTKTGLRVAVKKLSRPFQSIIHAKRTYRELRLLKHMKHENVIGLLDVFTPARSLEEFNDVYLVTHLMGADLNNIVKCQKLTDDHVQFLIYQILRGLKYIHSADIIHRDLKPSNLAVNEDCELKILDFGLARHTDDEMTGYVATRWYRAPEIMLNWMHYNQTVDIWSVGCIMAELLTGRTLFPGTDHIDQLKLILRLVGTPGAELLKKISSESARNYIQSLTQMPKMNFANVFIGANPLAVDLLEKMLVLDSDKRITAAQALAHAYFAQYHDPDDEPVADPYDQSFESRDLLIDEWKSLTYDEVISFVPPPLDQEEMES

[8] = biological target: MAP kinase-activated protein kinase 2 (Homo sapiens, UniProt P49137); test: Inhibition of recombinant MAPKAPK2 (unknown origin) by FRET-based Z'-LYTE assay
Chain of MAP kinase-activated protein kinase 2 (P49137 whole entry): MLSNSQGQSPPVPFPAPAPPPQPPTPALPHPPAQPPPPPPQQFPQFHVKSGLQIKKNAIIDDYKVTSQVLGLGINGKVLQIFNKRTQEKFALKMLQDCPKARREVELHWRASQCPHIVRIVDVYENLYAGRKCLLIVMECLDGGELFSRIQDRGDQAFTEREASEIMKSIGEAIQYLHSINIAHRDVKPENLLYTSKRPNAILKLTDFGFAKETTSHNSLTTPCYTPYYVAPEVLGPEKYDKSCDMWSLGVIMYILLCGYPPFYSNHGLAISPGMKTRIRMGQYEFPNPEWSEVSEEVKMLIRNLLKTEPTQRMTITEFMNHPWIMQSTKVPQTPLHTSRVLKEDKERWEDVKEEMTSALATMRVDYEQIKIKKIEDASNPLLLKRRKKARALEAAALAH

[9] = biological target: Proto-oncogene tyrosine-protein kinase receptor Ret (Homo sapiens) (UniProt P07949); test: Inhibition of recombinant RET (unknown origin) at 5 uM by FRET-based Z'-LYTE assay; summary of the method: as §1
[10] = biological target: Serine/threonine-protein kinase Nek1 (Homo sapiens) (UniProt Q96PY6); test: Inhibition of recombinant NEK1 (unknown origin) at 5 uM by FRET-based Z'-LYTE assay; summary of the method: as §2
[11] = biological target: Mitogen-activated protein kinase kinase kinase kinase 4 (Homo sapiens) (UniProt O95819); test: Inhibition of recombinant MAP4K4 (unknown origin) at 5 uM by FRET-based Z'-LYTE assay; summary of the method: as §2
Chain of Mitogen-activated protein kinase kinase kinase kinase 4 (Homo sapiens) (O95819 2-1239 limits assumed): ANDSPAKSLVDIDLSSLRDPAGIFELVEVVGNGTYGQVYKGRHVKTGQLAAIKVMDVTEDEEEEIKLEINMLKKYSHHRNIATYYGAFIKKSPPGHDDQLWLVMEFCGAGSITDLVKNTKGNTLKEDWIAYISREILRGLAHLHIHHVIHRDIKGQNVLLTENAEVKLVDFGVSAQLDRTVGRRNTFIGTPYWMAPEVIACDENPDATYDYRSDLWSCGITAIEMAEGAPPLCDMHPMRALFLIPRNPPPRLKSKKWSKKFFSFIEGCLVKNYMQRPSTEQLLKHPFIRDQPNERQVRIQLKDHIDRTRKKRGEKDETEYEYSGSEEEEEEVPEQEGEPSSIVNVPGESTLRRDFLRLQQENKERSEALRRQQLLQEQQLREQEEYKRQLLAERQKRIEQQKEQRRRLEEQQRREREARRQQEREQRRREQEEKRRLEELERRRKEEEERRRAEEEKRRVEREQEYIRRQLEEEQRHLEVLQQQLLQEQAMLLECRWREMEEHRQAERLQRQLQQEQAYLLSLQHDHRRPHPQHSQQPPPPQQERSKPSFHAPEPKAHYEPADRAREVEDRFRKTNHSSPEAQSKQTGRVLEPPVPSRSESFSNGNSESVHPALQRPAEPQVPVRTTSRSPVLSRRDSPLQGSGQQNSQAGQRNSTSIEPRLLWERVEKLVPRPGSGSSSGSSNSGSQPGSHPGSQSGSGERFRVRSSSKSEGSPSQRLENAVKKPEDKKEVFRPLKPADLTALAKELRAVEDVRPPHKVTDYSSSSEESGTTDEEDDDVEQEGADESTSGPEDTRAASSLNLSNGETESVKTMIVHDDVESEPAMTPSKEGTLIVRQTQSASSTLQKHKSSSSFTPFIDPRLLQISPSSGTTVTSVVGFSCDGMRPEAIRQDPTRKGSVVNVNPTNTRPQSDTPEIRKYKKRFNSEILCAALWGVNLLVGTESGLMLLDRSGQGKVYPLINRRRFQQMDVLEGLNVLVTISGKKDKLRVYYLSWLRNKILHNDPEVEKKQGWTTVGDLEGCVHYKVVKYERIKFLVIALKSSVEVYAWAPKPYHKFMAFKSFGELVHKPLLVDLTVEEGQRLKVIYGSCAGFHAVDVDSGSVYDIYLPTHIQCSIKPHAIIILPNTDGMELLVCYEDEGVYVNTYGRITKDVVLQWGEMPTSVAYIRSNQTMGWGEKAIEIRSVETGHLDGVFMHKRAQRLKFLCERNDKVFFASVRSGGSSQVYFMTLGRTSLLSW

[12] = biological target: cAMP-dependent protein kinase catalytic subunit alpha (Homo sapiens) (UniProt P17612); test: Inhibition of recombinant PRKACA (unknown origin) at 5 uM by FRET-based Z'-LYTE assay; summary of the method: as §2
[13] = biological target: Cyclin-dependent kinase 2/cyclin A (Homo sapiens) (UniProt P24941+P20248+P78396); test: Inhibition of recombinant CDK2/cyclin A (unknown origin) at 5 uM by FRET-based Z'-LYTE assay; type: protein-complex assay; summary of the method: as §2
[14] = biological target: T1, Serine/threonine-protein kinase Nek1 (Homo sapiens, UniProt Q96PY6); test: Inhibition of recombinant NEK1 (unknown origin) by FRET-based Z'-LYTE assay
T1 sequence (Q96PY6 whole entry): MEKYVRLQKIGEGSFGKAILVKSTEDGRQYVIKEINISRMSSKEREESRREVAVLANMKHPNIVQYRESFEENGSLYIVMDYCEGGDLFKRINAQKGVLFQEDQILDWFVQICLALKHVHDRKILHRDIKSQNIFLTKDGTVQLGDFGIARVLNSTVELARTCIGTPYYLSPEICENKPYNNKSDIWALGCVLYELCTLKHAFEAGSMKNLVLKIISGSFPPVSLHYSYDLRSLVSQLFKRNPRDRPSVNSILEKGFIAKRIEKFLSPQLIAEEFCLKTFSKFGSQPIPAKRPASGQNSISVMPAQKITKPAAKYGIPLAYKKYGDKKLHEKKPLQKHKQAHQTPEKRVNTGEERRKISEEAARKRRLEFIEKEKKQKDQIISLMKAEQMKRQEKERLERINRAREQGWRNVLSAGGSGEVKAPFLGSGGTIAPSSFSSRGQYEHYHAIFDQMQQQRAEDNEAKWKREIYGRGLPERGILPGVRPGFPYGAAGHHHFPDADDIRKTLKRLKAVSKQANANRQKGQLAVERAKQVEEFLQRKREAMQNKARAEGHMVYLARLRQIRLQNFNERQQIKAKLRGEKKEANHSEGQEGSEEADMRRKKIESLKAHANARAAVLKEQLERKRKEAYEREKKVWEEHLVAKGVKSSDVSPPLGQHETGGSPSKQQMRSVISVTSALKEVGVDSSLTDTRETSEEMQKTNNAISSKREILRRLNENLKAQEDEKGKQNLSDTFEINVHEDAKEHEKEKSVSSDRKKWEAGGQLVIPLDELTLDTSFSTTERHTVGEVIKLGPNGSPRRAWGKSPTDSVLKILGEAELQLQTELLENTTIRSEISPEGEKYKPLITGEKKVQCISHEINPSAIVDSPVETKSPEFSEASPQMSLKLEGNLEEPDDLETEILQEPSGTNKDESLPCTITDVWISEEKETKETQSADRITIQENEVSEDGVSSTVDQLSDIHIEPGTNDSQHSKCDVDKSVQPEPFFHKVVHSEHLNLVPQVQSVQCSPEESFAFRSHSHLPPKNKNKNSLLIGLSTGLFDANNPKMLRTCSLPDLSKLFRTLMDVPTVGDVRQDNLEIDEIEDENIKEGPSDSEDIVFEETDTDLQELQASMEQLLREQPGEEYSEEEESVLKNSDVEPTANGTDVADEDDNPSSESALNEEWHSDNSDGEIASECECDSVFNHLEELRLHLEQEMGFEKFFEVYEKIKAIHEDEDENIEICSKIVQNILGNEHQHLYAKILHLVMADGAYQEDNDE

[15] = biological target: Mast/stem cell growth factor receptor Kit (Homo sapiens) (UniProt P10721); test: Inhibition of recombinant KIT (unknown origin) at 5 uM by FRET-based Z'-LYTE assay; summary of the method: as §2
[16] = biological target: Serine/threonine-protein kinase Chk1 (Homo sapiens) (UniProt O14757); test: Inhibition of recombinant CHEK1 (unknown origin) at 5 uM by FRET-based Z'-LYTE assay; summary of the method: as §2
Chain of Serine/threonine-protein kinase Chk1 (Homo sapiens) (O14757 whole entry): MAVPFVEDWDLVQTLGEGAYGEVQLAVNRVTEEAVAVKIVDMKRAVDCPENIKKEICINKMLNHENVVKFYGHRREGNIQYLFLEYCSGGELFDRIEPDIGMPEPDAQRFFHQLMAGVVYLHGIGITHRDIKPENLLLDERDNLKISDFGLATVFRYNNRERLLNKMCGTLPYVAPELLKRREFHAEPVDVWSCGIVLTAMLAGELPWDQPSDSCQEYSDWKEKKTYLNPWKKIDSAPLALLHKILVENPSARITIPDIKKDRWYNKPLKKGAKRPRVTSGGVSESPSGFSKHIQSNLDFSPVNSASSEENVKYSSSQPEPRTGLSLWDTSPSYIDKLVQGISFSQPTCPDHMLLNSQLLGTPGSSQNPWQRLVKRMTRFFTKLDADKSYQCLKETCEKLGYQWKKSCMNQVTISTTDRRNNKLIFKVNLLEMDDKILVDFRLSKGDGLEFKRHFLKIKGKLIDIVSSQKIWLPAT

[17] = biological target: Activin receptor type-1B (Homo sapiens) (UniProt P36896); test: Inhibition of recombinant ACVR1B (unknown origin) at 5 uM by FRET-based Z'-LYTE assay; summary of the method: as §2
Chain of Activin receptor type-1B (Homo sapiens) (P36896 whole entry): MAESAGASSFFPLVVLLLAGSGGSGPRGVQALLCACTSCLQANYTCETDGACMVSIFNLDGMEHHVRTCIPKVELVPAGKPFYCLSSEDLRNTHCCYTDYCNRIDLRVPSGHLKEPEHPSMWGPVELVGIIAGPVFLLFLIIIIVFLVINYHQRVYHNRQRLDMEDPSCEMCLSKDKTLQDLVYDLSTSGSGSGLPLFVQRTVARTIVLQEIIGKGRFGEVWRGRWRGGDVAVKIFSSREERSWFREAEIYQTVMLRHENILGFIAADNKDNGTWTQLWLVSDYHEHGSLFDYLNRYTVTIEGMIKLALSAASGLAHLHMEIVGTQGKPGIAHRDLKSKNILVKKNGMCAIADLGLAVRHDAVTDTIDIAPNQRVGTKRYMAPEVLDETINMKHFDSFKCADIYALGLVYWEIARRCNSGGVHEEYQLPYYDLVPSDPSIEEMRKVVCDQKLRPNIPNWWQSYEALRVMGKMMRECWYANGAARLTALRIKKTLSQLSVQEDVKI

[18] = biological target: Inhibitor of nuclear factor kappa-B kinase subunit epsilon (Homo sapiens) (UniProt Q14164); test: Inhibition of recombinant IKBKE (unknown origin) at 5 uM by FRET-based Z'-LYTE assay; summary of the method: as §2
[19] = biological target: Mitogen-activated protein kinase 1 (Homo sapiens, UniProt P28482); test: Competitive inhibition of recombinant ERK2 (unknown origin) by FRET-based Z'-LYTE assay
Chain of Mitogen-activated protein kinase 1 (P28482 whole entry): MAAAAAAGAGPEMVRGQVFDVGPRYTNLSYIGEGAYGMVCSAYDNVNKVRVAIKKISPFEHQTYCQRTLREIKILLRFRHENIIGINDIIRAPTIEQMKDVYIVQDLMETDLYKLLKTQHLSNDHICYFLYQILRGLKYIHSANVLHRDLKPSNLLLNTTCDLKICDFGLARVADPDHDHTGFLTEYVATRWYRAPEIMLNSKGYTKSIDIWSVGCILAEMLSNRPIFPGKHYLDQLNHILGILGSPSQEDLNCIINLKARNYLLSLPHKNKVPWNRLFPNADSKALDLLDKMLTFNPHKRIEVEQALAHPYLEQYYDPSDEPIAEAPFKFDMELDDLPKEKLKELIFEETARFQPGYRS

inhibition [1]: 91% | inhibition [2]: 77% | inhibition [3]: 107% | IC50 [4]: 1600 nM | inhibition [5]: 13% | IC50 [6]: 1100 nM | IC50 [7]: 35000 nM | IC50 [8]: 6700 nM | inhibition [9]: 21% | inhibition [10]: 102% | inhibition [11]: 72% | inhibition [12]: 11% | inhibition [13]: 1% | IC50 [14]: 500 nM | inhibition [15]: 2% | inhibition [16]: 90% | inhibition [17]: 1% | inhibition [18]: 15% | inhibition [19]: Active
Compound: O=C1/C(=C/c2ccccn2)CNC/C1=C\c1ccccn1
